Experimental data taken from ChEMBL document CHEMBL1138564, “Microwave-induced synthesis and anti-microbial activities of 7,10,11,12-tetrahydrobenzo[c]acridin-8(9H)-one derivatives” (2009).
Calls of active or inactive are those of the source.

Experiments:
Aspergillus flavus [1] = assay: Antimicrobial activity against Aspergillus flavus NCIM 902 at 500 ug/disk after 72 hrs by disk diffusion method; assay type: functional; settings: NCIM 902, 72 h, read-out: DIZ
Outline: (§1)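 Disc diffusion on Sabouraud's dextrose agar. 100 µl of fungal suspension at 10⁶ CFU/ml is spread on the plate. Discs carry test compounds at two loadings in DMSO; DMSO alone is the negative control. Clotrimazole disc is the positive reference. Plates are incubated at 27 °C for 72 h, and the zone of inhibition diameter is measured.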

Aliivibrio fischeri [2] = assay: Antimicrobial activity against Vibrio fischeri NCIM 2154 after 24 hrs by serial dilution method; assay type: functional; settings: NCIM 2154, 24 h
Pseudomonas aeruginosa = assay: Antimicrobial activity against Pseudomonas aeruginosa NCIM 2200 at 500 ug/disk after 24 hrs by disk diffusion method; assay type: functional
Outline: (§2)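 Disc diffusion. 100 µl of bacterial suspension at 10⁸ CFU/ml was spread on Mueller–Hinton agar. Discs loaded with test compound dissolved in DMSO were placed on the lawn, with a DMSO-only disc as negative control. Plates were incubated at 37 °C for 24 h, and the inhibition zone diameter was measured.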

Aspergillus parasiticus [3] = assay: Antimicrobial activity against Aspergillus parasiticus NCIM 904 at 500 ug/disk after 72 hrs by disk diffusion method; assay type: functional; settings: NCIM 904, 72 h, read-out: DIZ; outline: as §1
Aliivibrio fischeri [4] = assay: Antimicrobial activity against Vibrio fischeri NCIM 2154 at 500 ug/disk after 24 hrs by disk diffusion method; assay type: functional; outline: as §2
Staphylococcus [5] = assay: Antimicrobial activity against Staphylococcus albus NCIM 2178 at 1000 ug/disk after 24 hrs by disk diffusion method; assay type: functional; outline: as §2
Salmonella typhimurium = assay: Antimicrobial activity against Salmonella Typhimurium NCIM 2501 at 1000 ug/disk after 24 hrs by disk diffusion method; assay type: functional, Salmonella enterica subsp. enterica serovar Typhimurium; settings: Salmonella enterica, NCIM 2501, 24 h; read-out: DIZ; outline: as §2
[6] = test system: Rhodococcus corynebacterioides; assay: Antimicrobial activity against Corynebacterium rubrum NCIM 2252 at 500 ug/disk after 24 hrs by disk diffusion method; assay type: functional; settings: Rhodococcoides corynebacterioides
Outline: (§3)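 Disc diffusion on Mueller–Hinton agar. 100 µl of bacterial suspension at 10⁸ CFU/ml is spread on the plate. Discs carry test compounds at two loadings, dissolved in DMSO; DMSO alone serves as negative control. Ofloxacin disc is the positive reference. Plates are incubated at 37 °C for 24 h, and the inhibition zone diameter is measured.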

Escherichia coli [7] = assay: Antimicrobial activity against Escherichia coli NCIM 2065 after 24 hrs by serial dilution method; assay type: functional; settings: NCIM 2065, 24 h
Outline: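 Broth dilution MIC in nutrient broth, run only for organisms found sensitive in disc diffusion. Compounds are two-fold serially diluted in 1 ml sterile broth per tube, spanning 3.9 to 1000. Inoculated tubes are incubated at 37 °C for 24 h.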

Lipomyces lipofer [8] = assay: Antimicrobial activity against Lipomyces lipofer NCIM 3252 at 500 ug/disk after 72 hrs by disk diffusion method; assay type: functional; outline: as §1
Trichoderma viride [9] = assay: Antimicrobial activity against Trichoderma viride NCIM 1195 at 500 ug/disk after 72 hrs by disk diffusion method; assay type: functional; settings: NCIM 1195, 72 h, read-out: DIZ
Outline: (§4)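 Fungal disc diffusion. 100 µl of suspension at 10⁶ CFU/ml was spread on Sabouraud's dextrose agar. Discs carrying test compound in DMSO were applied, with a DMSO-only disc as negative control. Plates were incubated at 27 °C for 72 h, and the zone of inhibition diameter was measured.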

Aspergillus flavus [10] = assay: Antimicrobial activity against Aspergillus flavus NCIM 902 after 72 hrs by serial dilution method; assay type: functional; settings: NCIM 535, 72 h, in the assay text read “NCIM 535” for “NCIM 902”
Outline: (§5)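 MIC by broth dilution in Sabouraud's dextrose broth, only for fungi sensitive in disc diffusion. Two-fold serial dilutions of compounds are made in 1 ml broth per tube, range 3.9 to 1000. Inoculated tubes are incubated at 27 °C for 72 h.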

[11] = test system: Rhodococcus corynebacterioides; assay: Antimicrobial activity against Corynebacterium rubrum NCIM 2252 at 1000 ug/disk after 24 hrs by disk diffusion method; assay type: functional; settings: Rhodococcoides corynebacterioides; outline: as §3
Bacillus cereus [12] = assay: Antimicrobial activity against Bacillus cereus NCIM 2155 at 500 ug/disk after 24 hrs by disk diffusion method; assay type: functional; settings: NCIM 2155, 24 h, read-out: DIZ; outline: as §3
Rhodotorula mucilaginosa = assay: Antimicrobial activity against Rhodotorula rubra NCIM 3174 at 500 ug/disk after 72 hrs by disk diffusion method; assay type: functional; settings: NCIM 3174, 72 h, read-out: DIZ; outline: as §4
Bacillus cereus [13] = assay: Antimicrobial activity against Bacillus cereus NCIM 2155 at 1000 ug/disk after 24 hrs by disk diffusion method; assay type: functional; settings: NCIM 2155, 24 h, read-out: DIZ; outline: as §3
Escherichia coli [14] = assay: Antimicrobial activity against Escherichia coli NCIM 2065 at 1000 ug/disk after 24 hrs by disk diffusion method; assay type: functional; settings: NCIM 2065, 24 h, read-out: DIZ; outline: as §3
Aspergillus fumigatus [15] = assay: Antimicrobial activity against Aspergillus fumigatus NCIM 902 at 1000 ug/disk after 72 hrs by disk diffusion method; assay type: functional; settings: NCIM 902, 72 h, read-out: DIZ; outline: as §1
Bacillus subtilis = assay: Antimicrobial activity against Bacillus subtilis NCIM 2063 at 500 ug/disk after 24 hrs by disk diffusion method; assay type: functional; settings: NCIM 2063, 24 h, read-out: DIZ; outline: as §3
Escherichia coli [16] = assay: Antimicrobial activity against Escherichia coli NCIM 2065 at 500 ug/disk after 24 hrs by disk diffusion method; assay type: functional; settings: NCIM 2065, 24 h, read-out: DIZ; outline: as §3
Aspergillus parasiticus [17] = assay: Antimicrobial activity against Aspergillus parasiticus NCIM 904 after 72 hrs by serial dilution method; assay type: functional; settings: NCIM 904, 72 h; outline: as §5
Aspergillus flavus [18] = assay: Antimicrobial activity against Aspergillus flavus NCIM 902 at 1000 ug/disk after 72 hrs by disk diffusion method; assay type: functional; settings: NCIM 902, 72 h, read-out: DIZ; outline: as §1
Lipomyces lipofer [19] = assay: Antimicrobial activity against Lipomyces lipofer NCIM 3252 at 1000 ug/disk after 72 hrs by disk diffusion method; assay type: functional; outline: as §1
Aspergillus fumigatus [20] = assay: Antimicrobial activity against Aspergillus fumigatus NCIM 902 at 500 ug/disk after 72 hrs by disk diffusion method; assay type: functional; outline: as §1
Proteus vulgaris [21] = assay: Antimicrobial activity against Proteus vulgaris NCIM 2027 at 500 ug/disk after 24 hrs by disk diffusion method; assay type: functional; outline: as §3
Penicillium chrysogenum [22] = assay: Antimicrobial activity against Penicillium chrysogenum NCIM 707 at 1000 ug/disk after 72 hrs by disk diffusion method; assay type: functional; outline: as §1
Staphylococcus [23] = assay: Antimicrobial activity against Staphylococcus albus NCIM 2178 at 500 ug/disk after 24 hrs by disk diffusion method; assay type: functional; outline: as §2
Proteus vulgaris [24] = assay: Antimicrobial activity against Proteus vulgaris NCIM 2027 at 1000 ug/disk after 24 hrs by disk diffusion method; assay type: functional; outline: as §3
Penicillium chrysogenum [25] = assay: Antimicrobial activity against Penicillium chrysogenum NCIM 707 at 500 ug/disk after 72 hrs by disk diffusion method; assay type: functional; outline: as §1
Trichoderma viride [26] = assay: Antimicrobial activity against Trichoderma viride NCIM 1195 after 72 hrs by serial dilution method; assay type: functional; settings: NCIM 1195, 72 h
Outline: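 MIC by broth dilution in Sabouraud's dextrose broth, run only on fungi found sensitive in the disc assay. Twofold serial dilutions were made in 1 ml broth per tube, covering 3.9 to 1000. Inoculated tubes were incubated at 27 °C for 72 h.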

Trichoderma viride [27] = assay: Antimicrobial activity against Trichoderma viride NCIM 1195 at 1000 ug/disk after 72 hrs by disk diffusion method; assay type: functional; settings: NCIM 1195, 72 h, read-out: DIZ; outline: as §4
Klebsiella aerogenes = assay: Antimicrobial activity against Klebsiella aerogenes NCIM 2239 at 500 ug/disk after 24 hrs by disk diffusion method; assay type: functional; outline: as §3

CC1(C)CC(=O)C2=C(C1)Nc1c(ccc3ccccc13)C2c1ccccc1 (configuration not stated)
62.5 µg/mL: MIC (Escherichia coli [7]) | MIC (Aspergillus flavus [10]) | MIC (Aspergillus parasiticus [17])
125 µg/mL: MIC (Aliivibrio fischeri [2])
7 mm: zone of inhibition at 500 µg/disc (Aspergillus parasiticus [3]) | zone of inhibition at 500 µg/disc (Escherichia coli [16])
31.2 µg/mL: MIC (Trichoderma viride [26])
8 mm: zone of inhibition at 500 µg/disc (Bacillus subtilis)
12 mm: zone of inhibition at 1000 µg/disc (Bacillus cereus [13]) | zone of inhibition at 1000 µg/disc (Trichoderma viride [27])
10 mm: zone of inhibition at 1000 µg/disc (Salmonella typhimurium) | zone of inhibition at 500 µg/disc (Rhodotorula mucilaginosa) | zone of inhibition at 1000 µg/disc (Escherichia coli [14]) | zone of inhibition at 1000 µg/disc (Aspergillus fumigatus [15]) | zone of inhibition at 1000 µg/disc (Aspergillus flavus [18])
9 mm: zone of inhibition at 500 µg/disc (Aspergillus flavus [1]) | zone of inhibition at 500 µg/disc (Trichoderma viride [9]) | zone of inhibition at 500 µg/disc (Bacillus cereus [12])
inactive: diameter of the inhibition zone (DIZ) (Pseudomonas aeruginosa) | diameter of the inhibition zone (DIZ) (Aliivibrio fischeri [4]) | diameter of the inhibition zone (DIZ) (Staphylococcus [5]) | diameter of the inhibition zone (DIZ) [6] | diameter of the inhibition zone (DIZ) (Lipomyces lipofer [8]) | diameter of the inhibition zone (DIZ) [11] | diameter of the inhibition zone (DIZ) (Lipomyces lipofer [19]) | diameter of the inhibition zone (DIZ) (Aspergillus fumigatus [20]) | diameter of the inhibition zone (DIZ) (Proteus vulgaris [21]) | diameter of the inhibition zone (DIZ) (Penicillium chrysogenum [22]) | diameter of the inhibition zone (DIZ) (Staphylococcus [23]) | diameter of the inhibition zone (DIZ) (Proteus vulgaris [24]) | diameter of the inhibition zone (DIZ) (Penicillium chrysogenum [25]) | diameter of the inhibition zone (DIZ) (Klebsiella aerogenes)
